According to ChEMBL document CHEMBL1127698, “Matrix metalloproteinase inhibitors containing a (carboxyalkyl)amino zinc ligand: modification of the P1 and P2' residues” (J Med Chem, 1994):

Target: Stromelysin-1 (Homo sapiens, UniProt P08254)
Sequence (P08254 whole entry): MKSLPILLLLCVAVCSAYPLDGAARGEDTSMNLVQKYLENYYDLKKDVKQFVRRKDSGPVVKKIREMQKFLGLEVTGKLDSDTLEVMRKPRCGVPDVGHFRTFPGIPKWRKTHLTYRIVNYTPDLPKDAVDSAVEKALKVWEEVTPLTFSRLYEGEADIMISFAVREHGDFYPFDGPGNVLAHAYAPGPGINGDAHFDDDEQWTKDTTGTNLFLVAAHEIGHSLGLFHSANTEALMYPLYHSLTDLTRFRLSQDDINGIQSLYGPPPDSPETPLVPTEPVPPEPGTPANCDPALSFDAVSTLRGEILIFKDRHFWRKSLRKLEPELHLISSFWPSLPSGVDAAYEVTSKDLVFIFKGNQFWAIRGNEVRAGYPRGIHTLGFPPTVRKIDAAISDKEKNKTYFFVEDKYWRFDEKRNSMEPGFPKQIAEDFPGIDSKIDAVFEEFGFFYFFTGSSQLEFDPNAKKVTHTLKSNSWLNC
Assay: Activity against human stromelysin (MMP-3).
How it was run: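 Fluorogenic stromelysin assay: human enzyme 10 nM in pH 7.6 Tris buffer (200 mM NaCl, 5 mM CaCl2, 20 μM ZnSO4, 0.05% Brij 35). Inhibitors ran from 10 000 to 0.057 nM in 3-fold steps. Ki came from % inhibition vs log[inhibitor], with substrate far below Km.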
In the case of `CC(C)C[C@H](N[C@H](CCN1C(=O)c2cc3ccccc3cc2C1=O)C(=O)O)C(=O)Nc1ccccc1`, the IC50 is reported as 12.5 µM. With `CNC(=O)[C@H](Cc1ccccc1)NC(=O)[C@H](CC(C)C)N[C@H](CCNC(=O)OCc1ccccc1)C(=O)O` the IC50 was 3.57 µM. Work on `CC(C)C[C@H](N[C@H](CCN1C(=O)c2cc3ccccc3cc2C1=O)C(=O)O)C(=O)NCc1cccc(F)c1` yielded an IC50 of 1.48 µM. `CC(C)C[C@H](N[C@H](CCN1C(=O)c2cc3ccccc3cc2C1=O)C(=O)O)C(=O)NCc1nnn(C)n1` gave an IC50 of 2.98 µM. For `CNC(=O)[C@H](Cc1ccccc1)NC(=O)[C@H](CC(C)C)N[C@H](CCn1c(=O)c2cc3c(=O)[nH]c(=O)c3cc2c1=O)C(=O)O`, the IC50 was 2.17 µM. `CC(C)C[C@H](N[C@H](CCN1C(=O)c2cc3ccccc3cc2C1=O)C(=O)O)C(=O)NCc1ccc(S(N)(=O)=O)cc1` gave an IC50 of 0.295 µM. Work on `CNC(=O)[C@H](C)NC(=O)[C@H](CC(C)C)N[C@H](CCN1C(=O)c2cc3ccccc3cc2C1=O)C(=O)O` yielded an IC50 of 5.63 µM. In the case of `CNC(=O)[C@H](Cc1ccccc1)NC(=O)[C@H](CC(C)C)N[C@H](CCN1C(=O)c2ccccc2C1=O)C(=O)O`, the IC50 is reported as 5.97 µM. With `CNC(=O)C(NC(=O)[C@H](CC(C)C)N[C@H](CCN1C(=O)c2cc3ccccc3cc2C1=O)C(=O)O)c1ccccc1` (some centres not stated) the IC50 was 0.631 µM. Work on `CNC(=O)[C@H](Cc1ccc(O)cc1)NC(=O)[C@H](CC(C)C)N[C@H](CCN1C(=O)c2cc3ccccc3cc2C1=O)C(=O)O` yielded an IC50 of 0.072 µM. Work on `CC(C)C[C@H](N[C@H](CCN1C(=O)c2cc3ccccc3cc2C1=O)C(=O)O)C(=O)N(C)C` yielded an IC50 greater than 10 µM. Work on `CNC(=O)[C@H](Cc1ccccc1)NC(=O)[C@H](CC(C)C)N[C@H](CCN1C(=O)c2ccc(-c3ccccc3)cc2C1=O)C(=O)O` yielded an IC50 of 0.216 µM. With `CNC(=O)[C@H](Cc1ccccc1)NC(=O)[C@H](CC(C)C)N[C@H](CCN1C(=O)c2cc3ccccc3c(OC)c2C1=O)C(=O)O` the IC50 was 1.37 µM. For `CCCOc1ccc2c(c1)C(=O)N(CC[C@@H](N[C@@H](CC(C)C)C(=O)N[C@@H](Cc1ccccc1)C(=O)NC)C(=O)O)C2=O`, the IC50 was 0.427 µM. With `CC(C)C[C@H](N[C@H](CCN1C(=O)c2cc3ccccc3cc2C1=O)C(=O)O)C(=O)NCc1ccccc1` the IC50 was 1.52 µM. With `CNC(=O)[C@H](Cc1ccccc1)NC(=O)[C@H](CC(C)C)N[C@H](CCN1C(=O)c2cc3cccc(OC)c3cc2C1=O)C(=O)O` the IC50 was 1.4 µM. Work on `CC(C)C[C@H](N[C@H](CCN1C(=O)c2cc3ccccc3cc2C1=O)C(=O)O)C(=O)N1CCCC1c1cccnc1` (stereo in doubt; 75) yielded an IC50 of 0.96 µM. With `CC(C)C[C@H](N[C@H](CCN1C(=O)c2cc3ccccc3cc2C1=O)C(=O)O)C(=O)N1CCCC1c1cccnc1` (stereo in doubt; 76) the IC50 was 4.08 µM.

Target: Matrix metalloproteinase-9 (Homo sapiens, UniProt P14780)
Sequence (P14780 whole entry): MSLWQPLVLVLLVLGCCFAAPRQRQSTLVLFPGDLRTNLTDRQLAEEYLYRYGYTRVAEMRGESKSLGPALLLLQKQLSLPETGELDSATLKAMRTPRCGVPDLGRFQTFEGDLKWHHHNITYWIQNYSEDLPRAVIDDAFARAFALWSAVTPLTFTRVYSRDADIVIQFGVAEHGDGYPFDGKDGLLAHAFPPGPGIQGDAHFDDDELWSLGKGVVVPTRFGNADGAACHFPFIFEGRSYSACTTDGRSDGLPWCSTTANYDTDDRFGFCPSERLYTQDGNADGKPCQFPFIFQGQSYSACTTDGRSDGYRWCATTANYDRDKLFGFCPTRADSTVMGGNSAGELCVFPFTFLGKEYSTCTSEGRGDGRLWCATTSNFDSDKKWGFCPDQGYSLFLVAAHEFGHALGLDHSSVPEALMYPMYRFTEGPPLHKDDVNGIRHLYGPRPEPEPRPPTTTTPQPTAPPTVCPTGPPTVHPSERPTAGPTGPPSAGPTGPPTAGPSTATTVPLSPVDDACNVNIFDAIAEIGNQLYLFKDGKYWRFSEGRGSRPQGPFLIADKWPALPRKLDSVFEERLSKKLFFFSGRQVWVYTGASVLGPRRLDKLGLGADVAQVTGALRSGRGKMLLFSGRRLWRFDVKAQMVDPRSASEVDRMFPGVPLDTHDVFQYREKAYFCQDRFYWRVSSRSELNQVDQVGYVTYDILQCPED
Assay: Activity against human gelatinase (MMP-9).
How it was run: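 Human gelatinase at 1 nM in pH 7.6 Tris buffer (200 mM NaCl, 5 mM CaCl2, 20 μM ZnSO4, 0.05% Brij 35), with inhibitors at 3-fold dilutions from 10 000 to 0.057 nM. Ki came from % inhibition vs log concentration, with substrate far below Km.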
Molecule `CNC(=O)[C@H](Cc1ccccc1)NC(=O)[C@H](CC(C)C)N[C@H](CCN1C(=O)c2cc3c(cc2C1=O)OCO3)C(=O)O` has an IC50 of 0.005 µM. `CC(C)C[C@H](N[C@H](CCN1C(=O)c2cc3ccccc3cc2C1=O)C(=O)O)C(=O)Nc1ccccc1` showed an IC50 of 0.101 µM. Molecule `CNC(=O)[C@H](Cc1ccccc1)NC(=O)[C@H](CC(C)C)N[C@H](CCNC(=O)OCc1ccccc1)C(=O)O` has an IC50 of 0.58 µM. For `CC(C)C[C@H](N[C@H](CCN1C(=O)c2cc3ccccc3cc2C1=O)C(=O)O)C(=O)NCc1cccc(F)c1`, the IC50 was 0.015 µM. Molecule `CC(C)C[C@H](N[C@H](CCN1C(=O)c2cc3ccccc3cc2C1=O)C(=O)O)C(=O)NCc1nnn(C)n1` has an IC50 of 0.03 µM. `CNC(=O)[C@H](Cc1ccccc1)NC(=O)[C@H](CC(C)C)N[C@H](CCn1c(=O)c2cc3c(=O)[nH]c(=O)c3cc2c1=O)C(=O)O` showed an IC50 of 0.0048 µM. `CC(C)C[C@H](N[C@H](CCN1C(=O)c2cc3ccccc3cc2C1=O)C(=O)O)C(=O)NCc1ccc(S(N)(=O)=O)cc1` showed an IC50 of 0.0067 µM. With `CNC(=O)[C@H](C)NC(=O)[C@H](CC(C)C)N[C@H](CCN1C(=O)c2cc3ccccc3cc2C1=O)C(=O)O` the IC50 was 0.069 µM. `CNC(=O)[C@H](Cc1ccccc1)NC(=O)[C@H](CC(C)C)N[C@H](CCN1C(=O)c2ccccc2C1=O)C(=O)O` showed an IC50 of 0.059 µM. Work on `CNC(=O)C(NC(=O)[C@H](CC(C)C)N[C@H](CCN1C(=O)c2cc3ccccc3cc2C1=O)C(=O)O)c1ccccc1` (some centres not stated) yielded an IC50 of 0.014 µM. For `CNC(=O)[C@H](Cc1ccc(O)cc1)NC(=O)[C@H](CC(C)C)N[C@H](CCN1C(=O)c2cc3ccccc3cc2C1=O)C(=O)O`, the IC50 was 0.0038 µM. Molecule `CC(C)C[C@H](N[C@H](CCN1C(=O)c2cc3ccccc3cc2C1=O)C(=O)O)C(=O)N(C)C` has an IC50 of 0.082 µM. Molecule `CNC(=O)[C@H](Cc1ccccc1)NC(=O)[C@H](CC(C)C)N[C@H](CCN1C(=O)c2ccc(-c3ccccc3)cc2C1=O)C(=O)O` has an IC50 of 0.0045 µM. For `CNC(=O)[C@H](Cc1ccccc1)NC(=O)[C@H](CC(C)C)N[C@H](CCN1C(=O)c2cc3ccccc3c(OC)c2C1=O)C(=O)O`, the IC50 was 0.0074 µM. Molecule `CCCOc1ccc2c(c1)C(=O)N(CC[C@@H](N[C@@H](CC(C)C)C(=O)N[C@@H](Cc1ccccc1)C(=O)NC)C(=O)O)C2=O` has an IC50 of 0.0021 µM. `CC(C)C[C@H](N[C@H](CCN1C(=O)c2cc3ccccc3cc2C1=O)C(=O)O)C(=O)NCc1ccccc1` gave an IC50 of 0.032 µM. Work on `CNC(=O)[C@H](Cc1ccccc1)NC(=O)[C@H](CC(C)C)N[C@H](CCN1C(=O)c2cc3cccc(OC)c3cc2C1=O)C(=O)O` yielded an IC50 of 0.015 µM. In the case of `CC(C)C[C@H](N[C@H](CCN1C(=O)c2cc3ccccc3cc2C1=O)C(=O)O)C(=O)N1CCCC1c1cccnc1` (stereo in doubt; 75), the IC50 is reported as 0.018 µM. In the case of `CC(C)C[C@H](N[C@H](CCN1C(=O)c2cc3ccccc3cc2C1=O)C(=O)O)C(=O)N1CCCC1c1cccnc1` (stereo in doubt; 76), the IC50 is reported as 0.07 µM.

System: not listed separately
Assay: Half-life period for the activity is tested at pH 6.8
Assay type: ADME
How it was run: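 Inhibitor at 20 μM in 20 mM sodium phosphate, pH 6.8, held at 30 °C. Aliquots were injected every 3 h over 24 h onto C18 reverse-phase HPLC with a 5–60% acetonitrile gradient containing 0.1% TFA.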
`CNC(=O)[C@H](Cc1ccccc1)NC(=O)[C@H](CC(C)C)N[C@H](CCN1C(=O)c2cc3c(cc2C1=O)OCO3)C(=O)O` gave a half-life of 15.5 h. Molecule `CNC(=O)[C@H](Cc1ccccc1)NC(=O)[C@H](CC(C)C)N[C@H](CCn1c(=O)c2cc3c(=O)[nH]c(=O)c3cc2c1=O)C(=O)O` has a half-life of 1.7 h. `CNC(=O)[C@H](Cc1ccccc1)NC(=O)[C@H](CC(C)C)N[C@H](CCN1C(=O)c2ccccc2C1=O)C(=O)O` showed a half-life of 10 h. Molecule `CNC(=O)[C@H](Cc1ccccc1)NC(=O)[C@H](CC(C)C)N[C@H](CCN1C(=O)c2ccc(-c3ccccc3)cc2C1=O)C(=O)O` has a half-life of 7.8 h. Work on `CNC(=O)[C@H](Cc1ccccc1)NC(=O)[C@H](CC(C)C)N[C@H](CCN1C(=O)c2cc3ccccc3c(OC)c2C1=O)C(=O)O` yielded a half-life of 87 h. Work on `CCCOc1ccc2c(c1)C(=O)N(CC[C@@H](N[C@@H](CC(C)C)C(=O)N[C@@H](Cc1ccccc1)C(=O)NC)C(=O)O)C2=O` yielded a half-life of 10.9 h. `CNC(=O)[C@H](Cc1ccccc1)NC(=O)[C@H](CC(C)C)N[C@H](CCN1C(=O)c2cc3cccc(OC)c3cc2C1=O)C(=O)O` gave a half-life of 7.2 h.

Target: T1, Interstitial collagenase (Homo sapiens, UniProt P03956)
T1 sequence (P03956 whole entry): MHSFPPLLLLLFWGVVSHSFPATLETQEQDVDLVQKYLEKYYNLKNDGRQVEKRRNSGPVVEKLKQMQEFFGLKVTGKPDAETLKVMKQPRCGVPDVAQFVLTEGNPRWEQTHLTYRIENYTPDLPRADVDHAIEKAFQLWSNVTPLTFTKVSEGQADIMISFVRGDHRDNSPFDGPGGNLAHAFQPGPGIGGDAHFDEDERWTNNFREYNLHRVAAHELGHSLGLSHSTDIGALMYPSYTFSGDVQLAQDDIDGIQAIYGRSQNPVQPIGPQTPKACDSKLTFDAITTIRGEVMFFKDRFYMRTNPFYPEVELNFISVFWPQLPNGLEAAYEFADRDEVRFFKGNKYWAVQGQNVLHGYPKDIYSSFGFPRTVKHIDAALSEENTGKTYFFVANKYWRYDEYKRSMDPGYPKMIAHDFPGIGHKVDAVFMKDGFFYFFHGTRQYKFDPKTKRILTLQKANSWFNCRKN
Assay: Activity against human collagenase (MMP-1).
`CNC(=O)[C@H](Cc1ccccc1)NC(=O)[C@H](CC(C)C)N[C@H](CCN1C(=O)c2cc3c(cc2C1=O)OCO3)C(=O)O` showed an IC50 of 0.012 µM. Molecule `CNC(=O)[C@H](Cc1ccccc1)NC(=O)[C@H](CC(C)C)N[C@H](CCN1C(=O)c2cc3ccc(OC)cc3cc2C1=O)C(=O)O` has an IC50 of 0.036 µM. `CC(C)C[C@H](N[C@H](CCN1C(=O)c2cc3ccccc3cc2C1=O)C(=O)O)C(=O)NCc1cccc(F)c1` showed an IC50 of 0.041 µM. `CC(C)C[C@H](N[C@H](CCN1C(=O)c2cc3ccccc3cc2C1=O)C(=O)O)C(=O)NCc1nnn(C)n1` showed an IC50 of 0.27 µM. Work on `CNC(=O)[C@H](Cc1ccccc1)NC(=O)[C@H](CC(C)C)N[C@H](CCn1c(=O)c2cc3c(=O)[nH]c(=O)c3cc2c1=O)C(=O)O` yielded an IC50 of 0.038 µM. Molecule `CC(C)C[C@H](N[C@H](CCN1C(=O)c2cc3ccccc3cc2C1=O)C(=O)O)C(=O)NCc1ccc(S(N)(=O)=O)cc1` has an IC50 of 0.07 µM. For `CNC(=O)[C@H](C)NC(=O)[C@H](CC(C)C)N[C@H](CCN1C(=O)c2cc3ccccc3cc2C1=O)C(=O)O`, the IC50 was 0.086 µM. Molecule `CNC(=O)[C@H](Cc1ccccc1)NC(=O)[C@H](CC(C)C)N[C@H](CCN1C(=O)c2ccccc2C1=O)C(=O)O` has an IC50 of 0.081 µM. `CNC(=O)C(NC(=O)[C@H](CC(C)C)N[C@H](CCN1C(=O)c2cc3ccccc3cc2C1=O)C(=O)O)c1ccccc1` (some centres not stated) gave an IC50 of 0.019 µM. `CNC(=O)[C@H](Cc1ccc(O)cc1)NC(=O)[C@H](CC(C)C)N[C@H](CCN1C(=O)c2cc3ccccc3cc2C1=O)C(=O)O` showed an IC50 of 0.029 µM. `CC(C)C[C@H](N[C@H](CCN1C(=O)c2cc3ccccc3cc2C1=O)C(=O)O)C(=O)N(C)C` gave an IC50 of 0.086 µM. For `CNC(=O)[C@H](Cc1ccccc1)NC(=O)[C@H](CC(C)C)N[C@H](CCN1C(=O)c2ccc(-c3ccccc3)cc2C1=O)C(=O)O`, the IC50 was 0.019 µM. `CNC(=O)[C@H](Cc1ccccc1)NC(=O)[C@H](CC(C)C)N[C@H](CCN1C(=O)c2cc3ccccc3c(OC)c2C1=O)C(=O)O` showed an IC50 of 0.054 µM. `CCCOc1ccc2c(c1)C(=O)N(CC[C@@H](N[C@@H](CC(C)C)C(=O)N[C@@H](Cc1ccccc1)C(=O)NC)C(=O)O)C2=O` showed an IC50 of 0.015 µM. `CC(C)C[C@H](N[C@H](CCN1C(=O)c2cc3ccccc3cc2C1=O)C(=O)O)C(=O)NCc1ccccc1` gave an IC50 of 0.087 µM. Molecule `CNC(=O)[C@H](Cc1ccccc1)NC(=O)[C@H](CC(C)C)N[C@H](CCN1C(=O)c2cc3cccc(OC)c3cc2C1=O)C(=O)O` has an IC50 of 0.036 µM. Molecule `CC(C)C[C@H](N[C@H](CCN1C(=O)c2cc3ccccc3cc2C1=O)C(=O)O)C(=O)N1CCCC1c1cccnc1` (stereo in doubt; 75) has an IC50 of 0.044 µM. `CC(C)C[C@H](N[C@H](CCN1C(=O)c2cc3ccccc3cc2C1=O)C(=O)O)C(=O)N1CCCC1c1cccnc1` (stereo in doubt; 76) showed an IC50 of 0.164 µM.
